ChEMBL document CHEMBL1151248, “New lignans from the roots of Valeriana prionophylla with antioxidative and vasorelaxant activities” (2004)

Assays:
[1] = Antioxidant activity assessed as ABTS radical scavenging activity after 1 min by TEAC method
[2] = Antioxidant activity against iodophenol-induced chemiluminescence by horseradish peroxidase/perborate/luminol system; format: functional
Method in brief: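 Total antioxidant capacity read by enhanced chemiluminescence. Reagent was assay buffer plus tablets A and B, which supply luminol, p-iodophenol enhancer and perborate oxidant. Values come from a Trolox standard curve (Trolox 20 μg mL⁻¹ in H2O) and are reported as mM Trolox equivalent; n=3.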

Aorta [3] = assay: Vasorelaxant activity on Wistar rat aorta ring assessed as inhibition of phenylephrine-induced contraction at 100 uM in absence of endothelium; format: functional; set-up: scale not given: the % may be the effect or the level left
Aorta [4] = assay: Vasorelaxant activity on Wistar rat aorta ring assessed as inhibition of phenylephrine-induced contraction at 100 uM in presence of endothelium; format: functional; set-up: scale not given: the % may be the effect or the level left

C[C@@H]1O[C@@H](O[C@@H]2[C@@H](O)[C@H](OCCc3ccc(O)c(O)c3)O[C@H](CO)[C@H]2OC(=O)/C=C/c2ccc(O)c(O)c2)[C@H](O)[C@H](O)[C@H]1O
Activity [1]: 5.3 mM
Activity [2]: 8.2 mM

COc1cc([C@H]2OC[C@]3(O)[C@@H](c4ccc(O)c(OC)c4)OC[C@]23O)ccc1O [PRINSEPIOL]
Activity (Aorta [3]): 5.3%
Activity [1]: 5.33 mM
Activity (Aorta [4]): 29.3%
Activity [2]: 6.7 mM

COc1cc([C@H]2OC[C@]3(O)[C@@H](c4ccc(O[C@@H]5O[C@H](CO)[C@@H](O)[C@H](O)[C@H]5O)c(OC)c4)OC[C@]23O)ccc1O
Activity (Aorta [3]): 0%
Activity [1]: 2.92 mM
Activity (Aorta [4]): 20.4%
Activity [2]: 1.84 mM

COc1cc([C@H]2OC[C@]3(O)[C@@H](c4ccc(O)c(OC)c4)OC[C@H]23)ccc1O
Activity (Aorta [3]): 29%
Activity [1]: 5.1 mM
Activity (Aorta [4]): 24.4%
Activity [2]: 6.31 mM

COc1cc([C@H]2OC[C@@H]3[C@@H](c4ccc(O[C@@H]5O[C@H](CO)[C@@H](O)[C@H](O)[C@H]5O)c(OC)c4)OC[C@]23O)ccc1O
Activity (Aorta [3]): 1.7%
Activity [1]: 2.51 mM
Activity (Aorta [4]): 2.5%
Activity [2]: 1.44 mM
